These results are taken from the array DNA melting data of Ke et al. (doi:10.1101/2024.01.08.574731).

The nature of data set [1]: folding enthalpy; higher = less favourable; fluorescence melt of hairpins on a sequencing array, two-state fit. To be noted: sodium 0.088 M. The gist of the method: (§1)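 Folding enthalpy and melting temperature come from bootstrapped two-state fits to Cy3 fluorescence of library hairpins carrying annealed Cy3 and quencher oligos on a sequenced MiSeq flow cell. Imaging was done in 50 mM Na-HEPES pH 8.0, 25 mM NaCl, stepping by 2.5 °C up to 60 °C, and signals were normalised to pre-quench Cy3 and to control constructs. Results of four replicates were combined by inverse variance, and fitted temperatures were raised by 9.35 °C to match UV melts.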

Data set [2] can be described thus: melting temperature; fluorescence melt of hairpins on a sequencing array, two-state fit, raised by 9.35 °C to match UV melts. To be noted: sodium 0.088 M. The gist of the method:
as §1

As to GGGTTGGGAAACCGACTC (.((.((....)).)).), the folding enthalpy in data set [1] is -16.3 kcal/mol. In data set [2], the Tm is 41.2 °C.

Consider GGGTTTCGAAAGAACCCC (((.(((....))).))), for which the folding enthalpy in data set [1] was -26.1 kcal/mol. Further, the Tm in data set [2] was 51.3 °C.

Regarding GGGTTTGGAAACAAATCC ((.((((....)))).)), in data set [1], the folding enthalpy was -39.6 kcal/mol. In addition, the Tm in data set [2] came out at 47.4 °C.

As for GGGTTTGGAAACAAGCCC (((.(((....))).))), in data set [1], the folding enthalpy is -32.1 kcal/mol. Further, the Tm in data set [2] was found to be 52.7 °C.

Take GGTAACGAAAGTTACC ((((((....)))))): the folding enthalpy in data set [1] was -34.7 kcal/mol. For the same sequence, the Tm in data set [2] was found to be 64.1 °C.

For the sequence GGTAACGAAAGTTGAACC ((((((....)))..))), the folding enthalpy in data set [1] is -14.2 kcal/mol. Moreover, the Tm in data set [2] is 30.1 °C.

As for GGTAACGAAAGTTTCACC ((((((....)))..))), in data set [1], the folding enthalpy was -9.74 kcal/mol. The Tm in data set [2] is 28.8 °C.

As to GGTAACGAAAGTTTTACC ((((((....)))..))), the folding enthalpy in data set [1] was -9.8 kcal/mol. Besides, the Tm in data set [2] stood at 29.7 °C.

As for GGTAACGGAAACGTTATC (.(((((....))))).), the folding enthalpy in data set [1] was -24.5 kcal/mol. In data set [2], the Tm came to 46.4 °C.

Turning to GGTAACGGAAACGTTGCC ((.((((....)))).)), the folding enthalpy in data set [1] is -50.5 kcal/mol. For the same sequence, the Tm in data set [2] turned out to be 53.8 °C.

For GGTAACGGAAACGTTGTC (..((((....))))..), in data set [1], the folding enthalpy is -16.8 kcal/mol. Besides, in data set [2], the Tm was determined as 31.6 °C.

For the sequence GGTAAGGCGAAAGCCACC (((..(((....)))))), in data set [1], the folding enthalpy is -15.3 kcal/mol. Moreover, in data set [2], the Tm amounted to 43.7 °C.

On to GGTAAGGGAAACCCTACC ((((.((....)).)))), for which, in data set [1], the folding enthalpy is -24.3 kcal/mol. In data set [2], the Tm came to 40 °C.

For the sequence GGTAAGGGAAACCTTATC (.(((((....))))).), the folding enthalpy in data set [1] is -25.6 kcal/mol. Further, in data set [2], the Tm worked out at 38.1 °C.

GGTAATACGAAAGTAACC (((..(((....)))))): the folding enthalpy in data set [1] is -9.63 kcal/mol. Moreover, in data set [2], the Tm turned out to be 22.7 °C.

Turning to GGTAATCGAAAGATAACC (((.(((....))).))), in data set [1], the folding enthalpy is -26.3 kcal/mol. Further, in data set [2], the Tm was found to be 41.7 °C.

Regarding GGTAATGGAAACATTGCC ((.((((....)))).)), the folding enthalpy in data set [1] is -29.2 kcal/mol. Besides, in data set [2], the Tm came out at 46.7 °C.

Consider GGTACAACGAAAGTTACC (((..(((....)))))), for which the folding enthalpy in data set [1] is -17.3 kcal/mol. Moreover, in data set [2], the Tm was 33.3 °C.

Consider GGTACAGGAAACCGTACC (((((.(....).))))), for which the folding enthalpy in data set [1] is -33 kcal/mol. Also, the Tm in data set [2] was found to be 47.1 °C.

Regarding GGTACAGGAAACTGTACC (((((((....))))))), in data set [1], the folding enthalpy is -44.5 kcal/mol. Further, in data set [2], the Tm was 59.3 °C.

Turning to GGTACAGGAAACTGTGTC (..((((....))))..), the folding enthalpy in data set [1] is -17.6 kcal/mol. Moreover, the Tm in data set [2] worked out at 28.9 °C.

Regarding GGTACCCGAAAGGGACC (((.(((....)))))), the folding enthalpy in data set [1] is -25.9 kcal/mol. The Tm in data set [2] was 54.5 °C.

Take GGTACCGAAAGGTAGACC ((((((....)))..))): the folding enthalpy in data set [1] is -13.2 kcal/mol. The Tm in data set [2] is 41 °C.

GGTACCGAAAGGTGAACC ((((((....)))..))): the folding enthalpy in data set [1] was -15.5 kcal/mol. Also, the Tm in data set [2] is 37.1 °C.

As for GGTACCGCGAAAGCGACC (((..(((....)))))), the folding enthalpy in data set [1] was -10.2 kcal/mol. Further, the Tm in data set [2] was found to be 28.1 °C.

Take GGTACCGGAAACGGTATC (.(((((....))))).): the folding enthalpy in data set [1] was -23.9 kcal/mol. The Tm in data set [2] turned out to be 51.6 °C.

GGTACGAAAGTACC (((((....))))): the folding enthalpy in data set [1] is -30.4 kcal/mol. Further, the Tm in data set [2] came out at 65.8 °C.

Turning to GGTACGACGAAAGTCACC (((..(((....)))))), the folding enthalpy in data set [1] is -13.4 kcal/mol. For the same sequence, the Tm in data set [2] was determined as 32.9 °C.

With GGTACGCGAAAGCGAACC (((.(((....))).))), in data set [1], the folding enthalpy was -24.8 kcal/mol. For the same sequence, in data set [2], the Tm was found to be 58 °C.

On to GGTACGGGAAACCGTACC (((((((....))))))), for which the folding enthalpy in data set [1] is -33.4 kcal/mol. Further, the Tm in data set [2] was determined as 67.8 °C.

As for GGTACGGGAAACCGTATC (.(((((....))))).), in data set [1], the folding enthalpy is -25.7 kcal/mol. In addition, the Tm in data set [2] was found to be 49.7 °C.

Regarding GGTACGGGAAACTGTACC (((((.(....).))))), the folding enthalpy in data set [1] was -34.3 kcal/mol. Besides, the Tm in data set [2] is 50.9 °C.

For the sequence GGTACTCGAAAGAGAACC (((.(((....))).))), the folding enthalpy in data set [1] is -30 kcal/mol. Further, in data set [2], the Tm was found to be 49.8 °C.

For the sequence GGTACTGGAAACAGTATC (.(((((....))))).), in data set [1], the folding enthalpy is -21.3 kcal/mol. Moreover, the Tm in data set [2] is 44.4 °C.

With GGTACTGGAAACGGTATC (.(((.(....).))).), the folding enthalpy in data set [1] is -13 kcal/mol. Besides, in data set [2], the Tm was 27.7 °C.

On to GGTAGAGGAAACTCCACC (((.(((....))).))), for which the folding enthalpy in data set [1] was -28.2 kcal/mol. The Tm in data set [2] came out at 31.6 °C.

As to GGTAGCGAAAGCTAAACC ((((((....)))..))), the folding enthalpy in data set [1] was -15 kcal/mol. In addition, the Tm in data set [2] amounted to 42.8 °C.
